Laboratory results taken from ChEMBL document CHEMBL1137007, “Synthesis of 4-substituted pyrido[2,3-d]pyrimidin-4(1H)-one as analgesic and anti-inflammatory agents” (Bioorg Med Chem Lett, 2009).

Assays:
Rattus norvegicus [1] = assay: Antiinflammatory activity in rat assessed as inhibition of carrageenan-induced paw oedema at 10 mg/kg, po after 30 mins; assay type: functional; set-up: scale not given: the % may be the effect or the level left
Summary of the method: (§1)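 Rats, six per group, were dosed orally (10 or 20 mg/kg, suspension in 1% carboxymethyl cellulose) before carrageenan paw injection. Paw volume was read by mercury-displacement plethysmography just before and 30 min, 1, 2 and 3 h after carrageenan. %inhibition = 100[1 − (a − x)/(b − y)], with the test group's pre/post volumes set against the vehicle control group's. Reported as mean ± SEM (n = 6) with ANOVA.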

Rattus norvegicus [2] = assay: Antiinflammatory activity in rat assessed as inhibition of carrageenan-induced paw oedema at 20 mg/kg, po after 30 mins; assay type: functional; set-up: scale not given: the % may be the effect or the level left; summary of the method: as §1
Rattus norvegicus [3] = assay: Antiinflammatory activity in rat assessed as inhibition of carrageenan-induced paw oedema at 10 mg/kg, po after 1 hr; assay type: functional; set-up: scale not given: the % may be the effect or the level left; summary of the method: as §1
Rattus norvegicus [4] = assay: Antiinflammatory activity in rat assessed as inhibition of carrageenan-induced paw oedema at 20 mg/kg, po after 1 hr; assay type: functional; set-up: scale not given: the % may be the effect or the level left; summary of the method: as §1
Rattus norvegicus [5] = assay: Antiinflammatory activity in rat assessed as inhibition of carrageenan-induced paw oedema at 10 mg/kg, po after 2 hrs; assay type: functional; set-up: scale not given: the % may be the effect or the level left; summary of the method: as §1
Rattus norvegicus [6] = assay: Antiinflammatory activity in rat assessed as inhibition of carrageenan-induced paw oedema at 20 mg/kg, po after 2 hrs; assay type: functional; set-up: scale not given: the % may be the effect or the level left; summary of the method: as §1
Rattus norvegicus [7] = assay: Antiinflammatory activity in rat assessed as inhibition of carrageenan-induced paw oedema at 10 mg/kg, po after 3 hrs; assay type: functional; set-up: scale not given: the % may be the effect or the level left; summary of the method: as §1
Rattus norvegicus [8] = assay: Antiinflammatory activity in rat assessed as inhibition of carrageenan-induced paw oedema at 20 mg/kg, po after 3 hrs; assay type: functional; set-up: scale not given: the % may be the effect or the level left; summary of the method: as §1
Rattus norvegicus [9] = assay: Toxicity in Wistar albino rat assessed as ulcer index at 20 mg/kg, ip administered once daily for 3 days; assay type: organism-based; set-up: dose 20 mg/kg, route intraperitoneal; settings: in vivo, 72 h
Summary of the method: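 Wistar albino rats of either sex (150–200 g), six per group, housed at 25 °C, 45–55% RH, 12-h light/dark cycle and acclimatized one week. Dosing was intraperitoneal as a suspension in 10% v/v Tween-80, with a vehicle-only control group. Animals were fasted 36 h, then pylorus-ligated (Shay method) on day 4 and sacrificed 4 h later for ulcer index. Values are mean ± SEM (n = 6), analysed by one-way ANOVA.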

Mus musculus [10] = assay: Analgesic activity in Wister albino mice at 10 mg/kg, po after 1 hr by tail-flick test
Mus musculus [11] = assay: Analgesic activity in Wister albino mice at 20 mg/kg, po after 1 hr by tail-flick test
Mus musculus [12] = assay: Analgesic activity in Wister albino mice at 10 mg/kg, po after 2 hrs by tail-flick test
Mus musculus [13] = assay: Analgesic activity in Wister albino mice at 20 mg/kg, po after 2 hrs by tail-flick test
Mus musculus [14] = assay: Analgesic activity in Wister albino mice at 10 mg/kg, po after 3 hrs by tail-flick test
Mus musculus [15] = assay: Analgesic activity in Wister albino mice at 20 mg/kg, po after 3 hrs by tail-flick test
Mus musculus [16] = assay: Analgesic activity in Wister albino mice at 10 mg/kg, po after 30 mins by tail-flick test
Mus musculus [17] = assay: Analgesic activity in Wister albino mice at 20 mg/kg, po after 30 mins by tail-flick test

SMILES | Activity (Rattus norvegicus [1]) | Activity (Rattus norvegicus [2]) | Activity (Rattus norvegicus [3]) | Activity (Rattus norvegicus [4]) | Activity (Rattus norvegicus [5]) | Activity (Rattus norvegicus [6]) | Activity (Rattus norvegicus [7]) | Activity (Rattus norvegicus [8]) | UI (Rattus norvegicus [9]) | Activity (Mus musculus [10]) | Activity (Mus musculus [11]) | Activity (Mus musculus [12]) | Activity (Mus musculus [13]) | Activity (Mus musculus [14]) | Activity (Mus musculus [15]) | Activity (Mus musculus [16]) | Activity (Mus musculus [17])
O=c1[nH]cnc2nc3[nH]c(=S)[nH]c(=O)c3c(-c3ccc(N4CCOCC4)cc3)c12 | 31% | 39% | 36% | 42% | 38% | 46% | 29% | 36% | 0.86 | 38% | 47% | 45% | 53% | 29% | 36% | 30% | 44%
CN1CCN(c2ccc(-c3c4c(N)ncnc4nc4[nH]c(=S)[nH]c(=O)c34)cc2)CC1 | 35% | 43% | 37% | 48% | 38% | 50% | 31% | 38% | 0.69 | 43% | 58% | 45% | 58% | 36% | 43% | 39% | 50%
Nc1ncnc2nc3[nH]c(=S)[nH]c(=O)c3c(-c3ccc(N4CCOCC4)cc3)c12 | 35% | 43% | 40% | 47% | 42% | 49% | 30% | 38% | 0.7 | 43% | 57% | 46% | 58% | 27% | 36% | 38% | 55%
O=c1[nH]cnc2nc3[nH]c(=S)[nH]c(=O)c3c(-c3ccc(N4CCCCC4)cc3)c12 | 30% | 35% | 34% | 41% | 38% | 44% | 27% | 32% | 0.89 | 36% | 50% | 45% | 55% | 33% | 39% | 32% | 40%
Nc1nc(=O)[nH]c2nc3[nH]c(=S)[nH]c(=O)c3c(-c3ccc(N4CCCCC4)cc3)c12 | 33% | 40% | 39% | 46% | 43% | 48% | 29% | 35% | 0.72 | 43% | 51% | 46% | 53% | 33% | 44% | 39% | 48%
Nc1nc(=S)[nH]c2nc3[nH]c(=S)[nH]c(=O)c3c(-c3ccc(N4CCCCC4)cc3)c12 | – | – | – | – | – | – | – | – | 0.69 | – | – | – | – | – | – | – | –
CN1CCN(c2ccc(-c3c(C#N)c(N)nc4[nH]c(=S)[nH]c(=O)c34)cc2)CC1 | 39% | 48% | 40% | 55% | 46% | 60% | 31% | 37% | 0.51 | 60% | 68% | 64% | 72% | 44% | 52% | 53% | 67%
